This is an account of results in ChEMBL document CHEMBL4145680, “Tau-Centric Multitarget Approach for Alzheimer's Disease: Development of First-in-Class Dual Glycogen Synthase Kinase 3β and Tau-Aggregation Inhibitors” (J Med Chem, 2018).

Series [1] concerns the target T1, Glycogen synthase kinase-3 beta (Homo sapiens, UniProt P49841). Put plainly: Inhibition of okadaic acid-induced GSK-3beta-mediated tau hyperphosphorylation in human SH-SY5Y cells assessed as increase in cell viability pre-incubated for 1 hr before okadaic acid stimulation for 24 hrs by MTT assay. The format is cell-based. Put shortly: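 SH-SY5Y cells grown in DMEM with 10% FBS, seeded at 60000 per well and used 48 h later. Compound given 1 h before 30nM okadaic acid, then 24 h incubation. Viability by MTT, 0.5mg/mL for at least 4 h, formazan dissolved in DMSO, absorbance at 595 nm. Expressed relative to control (=100); n=6 from three independent experiments.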
Target sequence in this assay (P49841 whole entry, looked up): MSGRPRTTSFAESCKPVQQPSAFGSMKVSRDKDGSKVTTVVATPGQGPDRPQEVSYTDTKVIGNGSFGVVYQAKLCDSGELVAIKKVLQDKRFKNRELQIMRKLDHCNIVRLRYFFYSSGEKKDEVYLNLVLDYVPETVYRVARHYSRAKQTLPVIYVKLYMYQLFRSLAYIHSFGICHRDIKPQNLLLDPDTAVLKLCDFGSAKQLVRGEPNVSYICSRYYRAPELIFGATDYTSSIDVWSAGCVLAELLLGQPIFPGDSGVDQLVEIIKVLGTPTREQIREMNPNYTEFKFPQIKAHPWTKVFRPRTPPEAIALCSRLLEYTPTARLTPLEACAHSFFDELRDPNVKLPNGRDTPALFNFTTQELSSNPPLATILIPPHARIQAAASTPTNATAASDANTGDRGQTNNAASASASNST

Series [2] addresses T1, Glycogen synthase kinase-3 beta. Put plainly: Inhibition of GSK3beta (unknown origin) at 10 uM. Put shortly:
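Human recombinant GSK-3β (20 ng) with 25 µM GS-2 prephosphorylated peptide and 1 µM ATP in 50 mM HEPES pH 7.5, 1 mM EDTA, 1 mM EGTA, Mg acetate. DMSO at most 1%. 30 min at 30 °C; reaction stopped with Kinase-Glo, luminescence read after 10 min. Activity scaled between no inhibitor and full inhibition by a reference inhibitor.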
Target sequence in this assay (P49841 whole entry, looked up): as above

Series [3] deals with Microtubule-associated protein tau (Homo sapiens) (UniProt P10636). Put plainly: Inhibition of heparin-induced full-length 2N4R tau self aggregation (unknown origin) assessed as reduction in formed aggregates level at 10 uM by ThT fluorescence assay based RT-QuIC analysis. Put shortly:
(§1)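 Full-length 2N4R tau 20 µM with heparin 0.02 mg/mL, 0.5 mM DTT and 10 µM ThT in PBS, ±10 µM compound; 1% DMSO control. Cycled 1 min shaking at 600 rpm and 1 min rest at 42 °C. ThT read every 2 min (ex 450, em 480 nm).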

Series [4] has as its target Casein kinase I isoform delta (Homo sapiens) (UniProt P48730). Put plainly: Inhibition of human recombinant CK1delta at 10 uM incubated for 60 mins by Kinase-Glo assay. Put shortly: (§2)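 Human recombinant CK1δ or CK1ε, 16 ng, in 50 mM HEPES pH 7.5 with 10 mM MgCl2, 1 mM EGTA and Brij-35. Substrate 0.1% casein with 4 µM ATP; compound diluted to 10 µM before addition, DMSO ≤1%. Incubated 60 min at 30 °C, then Kinase-Glo luminescence read. Inhibition relative to no-inhibitor activity; mean of two experiments.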
A general note: Kinase-Glo measures the ATP left after a reaction by luminescence.

Series [5] in a line: Hepatotoxicity in human HepG2 cells assessed as reduction in cell viability at 5 to 50 uM incubated for 24 hrs by MTT assay. The conditions noted are these: hepg2, 24 h. The format is toxicity, cell-based. Put shortly: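 HepG2 cells grown in DMEM with 10% FBS at 37 °C, 5% CO2, seeded at 0.5 × 10^5 cells/well and left 24 h. Exposed in serum-free DMEM for 24 h (concentrations listed as 0, 10, 25, 50 µM; elsewhere 0, 5, 25, 50 µM). MTT 0.1 mg/mL for 10 min at 37 °C in the dark. Formazan dissolved in Tris/Triton X-100, A570. Mean ± SE of ≥3 experiments in triplicate; reported as % of control.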

Series [6] can be described thus: Inhibition of tau K18 fragment peptide aggregation assessed as reduction in […] self aggregation at 1 to 10 uM measured every 15 mins by ThT fluorescence assay based RT-QuIC analysis. Put shortly: (§3)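 Tau K18 21 µM with heparin 0.015 mg/mL, 0.1 mM DTT and 10 µM ThT in PBS, with compound at 1, 5 or 10 µM or 1% DMSO; triplicate. Cycled 1 min shaking at 300 rpm and 14 min rest at 37 °C. ThT read every 15 min (ex 450, em 480 nm). Inhibition from mean plateau fluorescence.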

For series [7], the target named is T1, Glycogen synthase kinase-3 beta. The series is described as follows: Reversible inhibition of GSK3beta (unknown origin) pre-incubated for 30 mins followed by 100 fold dilution into buffer containing ULight-GS (Ser641/pSer657) peptide substrate and cofactors by TR-FRET assay based jump-dilution assay. In general terms: Time-resolved FRET reads energy transfer from a long-lived donor to a nearby acceptor.
Target sequence in this assay (P49841 whole entry, looked up): as above

Series [8] addresses CDC7/DBF4 (Cell division cycle 7-related protein kinase/Activator of S phase kinase) (Homo sapiens) (UniProt Q9UBU7+O00311). The series is described as follows: Inhibition of CDC7/Dbf4 (unknown origin) at 10 uM incubated for 60 mins by Kinase-Glo assay. The format is protein-complex assay. The conditions noted are these: in the assay text read “ADP-Glo assay” for “Kinase-Glo assay”. Put shortly:
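CDC7/DBF4 enzyme, 25 ng/well, with 10 µM ATP (final) and PDKtide substrate. Incubated 60 min at room temperature. ADP-Glo reagent added for 40 min, then detection reagent for 30 min, and luminescence read. Inhibition calculated relative to the no-inhibitor maximum.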

The nature of series [9]: Inhibition of AcPHF6 peptide aggregation in pH 7.4 phosphate buffer at 20 uM by CD Spectroscopy.
Series [10] has as its system Cerebellar granule neurone. The series is described as follows: Neurotoxicity in rat primary cerebellar granule neurons assessed as reduction in cell viability at 5 to 25 uM incubated for 24 hrs by MTT assay. The series is classed as toxicity. In short, it runs like this: (§4)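 Cerebellar granule neurons from 7-day-old rat pups, plated on poly-L-lysine at 3 × 10^5 cells/well in BME with FBS and 25 mM KCl. Cytosine arabinoside 10 µM added at 16 h. At 7 days in vitro, switched to serum-free BME with 25 mM KCl and treated 24 h at 0, 5, 25 or 50 µM. MTT 0.1 mg/mL for 20 min at 37 °C, A570. Mean ± SE of ≥3 experiments in triplicate, as % of control.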
On the technique in general: Tetrazolium dyes change colour on reduction, which living cells bring about.

The target in series [11] is Casein kinase I isoform epsilon (Homo sapiens) (UniProt P49674). The series is described as follows: Inhibition of human recombinant CK1epsilon at 10 uM incubated for 60 mins by Kinase-Glo assay. In short, it runs like this:
as §2

In series [12] the target is T1, Glycogen synthase kinase-3 beta. Put plainly: Inhibition of GSK3beta (unknown origin) at 10 uM using GS-2 peptide substrate incubated for 30 mins by kinase-Glo luminescent assay. In short, it runs like this: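 Human recombinant GSK-3β, 20 ng, in 50 mM HEPES pH 7.5 with 1 mM EDTA, 1 mM EGTA and Mg acetate. Substrate prephosphorylated GS-2 peptide 25 µM with 1 µM ATP; DMSO ≤1%. Incubated 30 min at 30 °C, then Kinase-Glo luminescence read after 10 min. Activity scaled between no-inhibitor and full-inhibition reference controls.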
Target sequence in this assay (P49841 whole entry, looked up): as above

For series [13] the target is unchanged. Put plainly: Inhibition of GSK3beta (unknown origin) using GS-2 peptide substrate incubated for 30 mins by kinase-Glo luminescent assay. Put shortly:
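Human recombinant GSK-3β, 20 ng, in 50 mM HEPES pH 7.5 with 1 mM EDTA, 1 mM EGTA and Mg acetate. Incubated 30 min at 30 °C, then Kinase-Glo luminescence read after 10 min. Activity scaled between no-inhibitor and full-inhibition reference controls.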
Target sequence in this assay (P49841 whole entry): as the sequence (P49841 whole entry, looked up) above

Series [14] can be described thus: Permeability in pH 7.4 PBS incubated for 2.5 hrs by PAMPA-BBB assay. The series is classed as ADME. Particulars: read-out: permeability. In short, it runs like this:
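PAMPA-BBB: donor filter coated with porcine brain lipid in dodecane (20 mg/mL). Compounds in PBS pH 7.4/EtOH 70:30, acceptor filled with the same. Sandwich incubated 2.5 h at 25 °C, then donor and acceptor concentrations measured by UV at 3–5 wavelengths, 3 wells, two runs. Ten reference drugs included for validation.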

A short description of series [15]: Inhibition of tau K18 fragment peptide aggregation assessed as induction of delay in […] self aggregation at 1 to 10 uM measured every 15 mins by ThT fluorescence assay based RT-QuIC analysis. Put shortly:
as §3

In series [16] the target is T1, Glycogen synthase kinase-3 beta. The series is described as follows: Competitive inhibition of GSK3beta (unknown origin) at 10 uM using fixed level of GS-2 peptide substrate and varying ATP levels incubated for 30 mins by kinase-Glo luminescent assay. Put shortly:
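Human recombinant GSK-3β, 20 ng per reaction, in HEPES pH 7.5 buffer with EDTA, EGTA and Mg acetate. GS-2 prephosphorylated peptide held at 25 µM; ATP varied from 1 to 50 µM along with inhibitor level. 30 min at 30 °C, then Kinase-Glo luminescence read after 10 min. Lineweaver–Burk double-reciprocal analysis; means of two experiments, each run in triplicate.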
Target sequence in this assay (P49841 whole entry, looked up): as above

For series [17] the target is unchanged. The series is described as follows: Inhibition of GSK3beta (unknown origin) pre-incubated for 30 mins followed by ULight-GS (Ser641/pSer657) peptide substrate addition and measured after 1 hr by TR-FRET assay.
Target sequence in this assay (P49841 whole entry): as the sequence (P49841 whole entry, looked up) above
For series [18], the system named is Cerebellar granule neurone. The series is described as follows: Neurotoxicity in rat primary cerebellar granule neurons assessed as reduction in cell viability at 50 uM incubated for 24 hrs by MTT assay. The format is toxicity. In short, it runs like this: as §4
Series [19] can be described thus: Inhibition of AcPHF6 peptide aggregation in pH 7.4 phosphate buffer at 10 uM by atomic force microscopy. In short, it runs like this:
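AcPHF6 500 µM in water diluted to 50 µM in 50 mM phosphate pH 7.4, ±10 µM compound, no ThT. Incubated 80 min at 25 °C with 10 s shaking at 400 rpm each minute. Ultrafiltered (30 kDa cut-off), buffer exchanged to water, and the retained high-MW fraction adsorbed on mica. Imaged by PeakForce tapping-mode AFM.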

Series [20] addresses Microtubule-associated protein tau (Homo sapiens) (UniProt P10636). Put plainly: Inhibition of heparin-induced full-length 2N4R tau self aggregation (unknown origin) assessed as induction of delay in aggregation at 10 uM by ThT fluorescence assay based RT-QuIC analysis. In short, it runs like this: as §1

SMILES strings stand for the structures. Calls of active or inactive are those of the source. Some results are limits rather than exact numbers.

Chain of Microtubule-associated protein tau (Homo sapiens) (P10636 whole entry): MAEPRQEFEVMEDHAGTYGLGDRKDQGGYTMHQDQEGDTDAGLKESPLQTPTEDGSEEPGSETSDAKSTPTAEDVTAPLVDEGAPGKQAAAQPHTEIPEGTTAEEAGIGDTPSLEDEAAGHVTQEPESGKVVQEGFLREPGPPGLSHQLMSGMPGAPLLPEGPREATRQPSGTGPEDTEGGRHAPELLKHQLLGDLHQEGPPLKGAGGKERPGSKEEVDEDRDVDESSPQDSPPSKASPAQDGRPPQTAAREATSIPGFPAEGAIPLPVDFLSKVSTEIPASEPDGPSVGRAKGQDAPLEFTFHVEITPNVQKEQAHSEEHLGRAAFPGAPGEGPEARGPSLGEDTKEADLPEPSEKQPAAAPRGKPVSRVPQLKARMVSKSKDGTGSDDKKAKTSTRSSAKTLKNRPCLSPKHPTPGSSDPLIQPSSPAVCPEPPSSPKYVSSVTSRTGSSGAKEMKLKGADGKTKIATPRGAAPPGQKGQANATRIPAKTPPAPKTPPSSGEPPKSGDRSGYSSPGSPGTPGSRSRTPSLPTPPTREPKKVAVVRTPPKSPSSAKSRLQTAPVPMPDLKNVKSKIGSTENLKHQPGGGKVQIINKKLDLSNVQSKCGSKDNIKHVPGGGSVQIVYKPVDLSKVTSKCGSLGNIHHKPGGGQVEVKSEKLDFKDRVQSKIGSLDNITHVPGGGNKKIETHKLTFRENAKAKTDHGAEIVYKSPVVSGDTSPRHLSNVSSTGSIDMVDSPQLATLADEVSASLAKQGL
Chain of Casein kinase I isoform epsilon (Homo sapiens) (P49674 whole entry, looked up, canonical isoform): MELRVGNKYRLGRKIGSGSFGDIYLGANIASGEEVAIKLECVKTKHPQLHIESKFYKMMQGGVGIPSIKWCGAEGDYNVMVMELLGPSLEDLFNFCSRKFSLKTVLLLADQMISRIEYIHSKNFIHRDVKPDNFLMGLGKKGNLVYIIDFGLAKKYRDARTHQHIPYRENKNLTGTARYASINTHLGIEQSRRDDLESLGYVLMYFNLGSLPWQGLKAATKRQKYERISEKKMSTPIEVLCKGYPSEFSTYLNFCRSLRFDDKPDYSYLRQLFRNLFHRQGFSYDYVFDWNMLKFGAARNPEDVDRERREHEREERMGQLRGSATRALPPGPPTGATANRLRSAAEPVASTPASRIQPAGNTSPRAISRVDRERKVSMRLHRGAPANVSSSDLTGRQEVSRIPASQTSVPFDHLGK
Chain of CDC7/DBF4 (Cell division cycle 7-related protein kinase/Activator of S phase kinase) (Homo sapiens) (O00311 whole entry, looked up): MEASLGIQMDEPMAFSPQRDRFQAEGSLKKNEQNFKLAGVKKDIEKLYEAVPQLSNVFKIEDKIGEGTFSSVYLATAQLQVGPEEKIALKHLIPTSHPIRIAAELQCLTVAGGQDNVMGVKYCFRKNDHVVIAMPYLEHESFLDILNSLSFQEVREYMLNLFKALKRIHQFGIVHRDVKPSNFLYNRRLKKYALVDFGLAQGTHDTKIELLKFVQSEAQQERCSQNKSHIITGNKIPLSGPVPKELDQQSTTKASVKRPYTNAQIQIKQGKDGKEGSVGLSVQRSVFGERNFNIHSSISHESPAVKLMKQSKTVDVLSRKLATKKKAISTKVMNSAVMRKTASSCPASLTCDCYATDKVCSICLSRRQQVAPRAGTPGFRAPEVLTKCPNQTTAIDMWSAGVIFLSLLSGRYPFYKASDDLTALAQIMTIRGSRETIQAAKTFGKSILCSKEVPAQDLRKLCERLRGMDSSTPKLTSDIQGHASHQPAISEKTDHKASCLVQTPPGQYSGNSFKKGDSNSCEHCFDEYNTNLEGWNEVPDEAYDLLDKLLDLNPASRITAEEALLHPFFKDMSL
Chain of CDC7/DBF4 (Cell division cycle 7-related protein kinase/Activator of S phase kinase) (Homo sapiens) (Q9UBU7 whole entry, looked up): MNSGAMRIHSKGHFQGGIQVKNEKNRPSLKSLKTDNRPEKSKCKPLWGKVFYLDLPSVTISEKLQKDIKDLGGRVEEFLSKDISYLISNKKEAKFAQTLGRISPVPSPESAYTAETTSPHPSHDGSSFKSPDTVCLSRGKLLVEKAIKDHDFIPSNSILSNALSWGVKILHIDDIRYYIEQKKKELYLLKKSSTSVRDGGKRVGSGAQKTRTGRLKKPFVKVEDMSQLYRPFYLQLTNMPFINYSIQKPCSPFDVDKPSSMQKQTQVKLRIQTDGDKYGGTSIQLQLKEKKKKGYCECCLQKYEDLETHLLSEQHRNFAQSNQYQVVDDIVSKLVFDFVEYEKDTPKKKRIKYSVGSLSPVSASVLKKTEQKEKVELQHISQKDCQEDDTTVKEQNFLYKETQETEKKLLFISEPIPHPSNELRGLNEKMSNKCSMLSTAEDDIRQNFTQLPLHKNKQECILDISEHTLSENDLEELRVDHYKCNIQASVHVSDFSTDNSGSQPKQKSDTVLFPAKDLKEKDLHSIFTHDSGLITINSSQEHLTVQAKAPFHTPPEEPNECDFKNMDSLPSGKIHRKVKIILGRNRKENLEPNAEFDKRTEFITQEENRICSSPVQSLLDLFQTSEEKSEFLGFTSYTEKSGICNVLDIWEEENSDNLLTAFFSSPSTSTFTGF
Chain of Casein kinase I isoform delta (Homo sapiens) (P48730 whole entry, looked up, canonical isoform): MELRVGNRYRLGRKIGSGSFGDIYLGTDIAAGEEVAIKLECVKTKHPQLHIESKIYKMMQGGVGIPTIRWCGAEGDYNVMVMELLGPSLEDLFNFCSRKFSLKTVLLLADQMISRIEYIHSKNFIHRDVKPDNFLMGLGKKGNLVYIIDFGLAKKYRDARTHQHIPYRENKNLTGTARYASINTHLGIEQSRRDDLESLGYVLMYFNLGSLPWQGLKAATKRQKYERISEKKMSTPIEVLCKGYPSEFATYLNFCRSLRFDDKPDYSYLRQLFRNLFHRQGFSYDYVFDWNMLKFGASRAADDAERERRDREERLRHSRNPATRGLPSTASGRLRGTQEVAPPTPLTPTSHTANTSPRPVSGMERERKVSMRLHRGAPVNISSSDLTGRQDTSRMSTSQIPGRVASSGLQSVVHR

Regarding `COc1ccc2c(c1)c(/C=C1\SC(=O)NC1=O)cn2C`, the inhibition result in series [1], in series [7], in [9], in series [15], in [16] and in series [19] was “Active” each time. Also, the inhibition (in general, the drop in the measured response relative to a control, in per cent) in series [2] is 100%; in series [3] it was 30%; in [6] it was 35%; in [12], more than 50%. Further, the inhibition result in [4], in series [8], in [11] and in series [20] was “inactive” throughout. Moreover, the Activity entry in series [5] is given as “Non-Toxic”; in series [10], “Non-Toxic”; in series [18], “Toxic”. The IC50 (commonly the point on the concentration scale where inhibition reaches its midpoint) in series [13] was found to be 0.89 µM; in series [17], 5.5 µM. The Papp at 2.5 h in series [14] was more than 30.7 nm/s.
